Source: PubChem BioAssay AID623915 (Johns Hopkins Ion Channel Center, 2012)
Values joined by “and” are separate entries in the source; they are usually repeats but may differ in a detail not shown here. Identical values can stand only once. Active and inactive are the calls of the source.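 How the source made its calls: active means more than 50% block of the TASK1 potassium channel current at 10 µM; inactive means the rest.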

Molecular target: Potassium channel subfamily K member 3 (Rattus norvegicus) (UniProt O54912)
Test: TASK1 (KCNK3) current inhibitors, SAR follow-up, selectivity assay for KCNK9 inhibitor project, automated electrophysiology, QPatch, CHO cells (AID 623915)
Conditions: QPatch whole-cell current inhibition
How it was run: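 Detection: automated patch clamp, current read at -30 mV; material: Inducible-TASK1 CHO cells; schedule: 5 min exposure at each compound concentration; medium: external bath solution with 140 mM K+, pH 7.40; read-out: per-cell IC50 from Hill fit, slope one, fractional block 0–1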

Sequence of Potassium channel subfamily K member 3 (Rattus norvegicus) (O54912 whole entry, looked up): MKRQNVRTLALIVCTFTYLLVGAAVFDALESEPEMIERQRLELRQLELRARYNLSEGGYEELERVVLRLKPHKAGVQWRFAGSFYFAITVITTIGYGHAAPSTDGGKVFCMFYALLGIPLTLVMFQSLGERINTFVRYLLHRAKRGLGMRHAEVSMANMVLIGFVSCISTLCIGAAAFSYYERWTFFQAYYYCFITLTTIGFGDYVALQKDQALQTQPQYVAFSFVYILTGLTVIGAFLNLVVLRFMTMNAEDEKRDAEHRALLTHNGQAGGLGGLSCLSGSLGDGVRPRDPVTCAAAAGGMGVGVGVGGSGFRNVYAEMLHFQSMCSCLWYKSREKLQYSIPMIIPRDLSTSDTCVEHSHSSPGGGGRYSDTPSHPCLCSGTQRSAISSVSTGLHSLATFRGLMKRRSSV

Row | Compound | IC50 | outcome
1 | CC(C1CC2CCC1C2)n1c(-c2ccco2)nn(CCc2ccncc2)c1=S (stereo unspecified) | 1.85 µM | 
2 | C[C@@H]([C@@H]1CC2CC[C@H]1C2)n1c(-c2ccsc2)n[nH]c1=S | 1.96 µM and 6.43 µM | 
3 | CC(C1CC2CCC1C2)n1c(-c2ccco2)n[nH]c1=S (stereo unspecified) | 0.82 µM | 
4 | C[C@H]([C@@H]1CC2CC[C@H]1C2)n1c(-c2ccsc2)n[nH]c1=S |  | inactive
5 | C[C@H](C1CCCCC1)n1c(-c2ccsc2)n[nH]c1=S | 6.43 µM | 
6 | C[C@@H]([C@@H]1CC2CC[C@H]1C2)n1c(-c2ccco2)n[nH]c1=S | 3.2 µM | 
